Reference: ChEMBL document CHEMBL4393661, “PRODRUGS FOR NITROREDUCTASE BASED CANCER THERAPY- 2: Novel amide/Ntr combinations targeting PC3 cancer cells” (Eur J Med Chem, 2019)

Assays:
[1] = molecular target: T1, Putative nitroreductase (Staphylococcus saprophyticus subsp. saprophyticus (strain ATCC 15305 / DSM20229 / NCIMB 8711 / NCTC 7292 / S-41), UniProt Q4A0P1); experiment: Substrate activity at Staphylococcus saprophyticus nitroreductase expressed in Escherichia coli assessed as retention time […] at 100 uM by HPLC analysis (0 to 5 mins at 20 % ACN, 15 to 22 min at 80% ACN, 27-32 AT 20% ACN); assay type: ADME
T1 sequence (Q4A0P1 whole entry): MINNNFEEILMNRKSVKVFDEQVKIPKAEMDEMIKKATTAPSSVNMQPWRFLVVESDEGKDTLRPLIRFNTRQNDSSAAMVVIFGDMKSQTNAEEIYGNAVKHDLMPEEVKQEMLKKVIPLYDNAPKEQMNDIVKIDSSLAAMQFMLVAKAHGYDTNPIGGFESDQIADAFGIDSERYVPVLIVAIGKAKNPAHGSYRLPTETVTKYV

[2] = test system: PC-3; experiment: Cytotoxicity in human PC3 cells assessed as reduction in cell viability at 180 nM measured after 48 hrs by SRB assay; assay type: cell-based; settings: pc-3, 48 h, 0.18 µM
How it was run: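 They were exposed for 48 h to prodrug alone at 180 nM final, without enzyme or NADH, with 25 mM Tris-HCl as vehicle control. Cells were fixed with 12.5% TCA for 1 h at 4 °C, stained with 0.4% SRB and read at 492 nm as % cell survival, in triplicate.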

[3] = test system: PC-3; experiment: Cytotoxicity against human PC3 cells assessed as reduction in cell viability measured after 48 hrs in presence of Staphylococcus saprophyticus nitroreductase and NADH by SRB assay; assay type: cell-based; settings: PC-3, 48 h
How it was run: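 Prodrug at 180, 18 or 1.8 nM was premixed with Ssap-NtrB (31 µg/mL final) and NADH (600 µM final; 900 µM for CB1954) in 25 mM Tris-HCl pH 7.5, then added for 48 h under aerobic conditions. Cells were fixed with 12.5% TCA, stained with SRB and read at 492 nm, in triplicate.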

[4] = Cytotoxicity against human Hep3B cells assessed as cell viability at 9 to 150 uM measured after 48 hrs by MTT assay relative to control; assay type: cell-based, Hep 3B2; settings: read-out: Activity
How it was run: (§1)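 Hep3B and HUVEC cells were grown in high-glucose medium with 10% heat-inactivated FBS and 2 mM glutamine at 37 °C in 5% CO2. Cells were seeded at 5x10^4 per well and left 24 h to attach. They were then exposed for 48 h to 150, 75, 39, 19 and 9 µM, with 1% DMSO as vehicle control. Viability was read by MTT at 550 nm as (OD sample/OD control)×100.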

[5] = Cytotoxicity against human HUVEC cells assessed as cell viability at 9 to 150 uM measured after 48 hrs by MTT assay relative to control; assay type: cell-based; settings: read-out: Activity; how it was run: as §1
[6] = Cytotoxicity against human PC3 cells assessed as cell viability at 9 to 150 uM measured after 48 hrs by MTT assay relative to control; assay type: cell-based, PC-3; settings: read-out: Activity
How it was run: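 They were treated for 48 h at 9, 18, 39, 78 and 150 µM, with 1% DMSO as vehicle control. Viability was read by MTT at 550 nm.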

[7] = molecular target: T1, Putative nitroreductase; experiment: Substrate activity at Staphylococcus saprophyticus nitroreductase expressed in Escherichia coli assessed as retention time in the presence of NADPH at 100 uM by HPLC analysis (0 to 5 mins at 20% ACN, 25 to 35 min at 80% ACN, 40 to 45 min at 20% ACN); assay type: ADME
[8] = molecular target: T2, Staphylococcus saprophyticus nitroreductase (Staphylococcus saprophyticus subsp. saprophyticus (strain ATCC 15305 / DSM20229 / NCIMB 8711 / NCTC 7292 / S-41), UniProt Q4A0P1); experiment: Substrate activity at Staphylococcus saprophyticus nitroreductase expressed in Escherichia coli assessed as half life […] at 100 uM by HPLC analysis (0 to 5 mins at 20% ACN, 25 to 35 min at 80% ACN, 40 to 45 min at 20% ACN); assay type: ADME
T2 sequence (Q4A0P1 whole entry): T1 sequence (Q4A0P1 whole entry)

[9] = Solubility of the compound in 15% DMSO; assay type: physicochemical
[10] = molecular target: T2, Staphylococcus saprophyticus nitroreductase; experiment: Substrate activity at Staphylococcus saprophyticus nitroreductase expressed in Escherichia coli assessed as half life […] at 100 uM by HPLC analysis (0 to 5 mins at 20 % ACN, 15 to 22 min at 80% ACN, 27-32 AT 20% ACN); assay type: ADME
[11] = test system: Hep 3B2; experiment: Cytotoxicity against human Hep3B cells assessed as reduction in cell viability measured after 48 hrs by MTT assay; assay type: cell-based; how it was run: as §1
[12] = molecular target: T1, Putative nitroreductase; experiment: Substrate activity at Staphylococcus saprophyticus nitroreductase expressed in Escherichia coli assessed as retention time […] at 111 uM by HPLC analysis (0 to 5 mins at 20 % ACN, 15 to 22 min at 80% ACN, 27-32 AT 20% ACN); assay type: ADME
[13] = molecular target: T1, Putative nitroreductase; experiment: Substrate activity at Staphylococcus saprophyticus nitroreductase expressed in Escherichia coli assessed as retention time in the presence of NADPH at 111 uM by HPLC analysis (0 to 5 mins at 20% ACN, 25 to 35 min at 80% ACN, 40 to 45 min at 20% ACN); assay type: ADME
[14] = molecular target: T2, Staphylococcus saprophyticus nitroreductase; experiment: Substrate activity at Staphylococcus saprophyticus nitroreductase expressed in Escherichia coli assessed as half life in the presence of NADPH at 111 uM by HPLC analysis (0 to 5 mins at 20% ACN, 25 to 35 min at 80% ACN, 40 to 45 min at 20% ACN); assay type: ADME

Structure (SMILES): O=C(Nc1ccccc1NC(=O)c1ccc([N+](=O)[O-])cc1)c1ccc([N+](=O)[O-])cc1
- Retention_time [1]: 21.38 min
- Activity [2]: Non-Toxic
- IC50 [3]: 14.3 nM
- viability at 48 h, up to 150 µM [4]: > 80%
- viability at 48 h, up to 150 µM [5]: > 80%
- viability at 48 h, up to 150 µM [6]: > 80%
- Retention_time [7]: 22.08 min
- half-life at 100 µM [8]: < 3.2 h
- solubility [9]: Soluble

Structure (SMILES): O=C(Nc1ccc(NC(=O)c2ccc([N+](=O)[O-])cc2)cc1)c1ccc([N+](=O)[O-])cc1
- Retention_time [1]: 16.61 min
- viability at 48 h, up to 150 µM [4]: 51 to 80%
- viability at 48 h, up to 150 µM [5]: > 80%
- viability at 48 h, up to 150 µM [6]: > 80%
- solubility [9]: Soluble

Structure (SMILES): NC(=O)c1cc(N2CC2)c([N+](=O)[O-])cc1[N+](=O)[O-] [TRETAZICAR]
- Activity [2]: Non-Toxic

Structure (SMILES): CC(=O)Nc1cc([N+](=O)[O-])ccc1Br
- Retention_time [1]: 13.88 min
- half-life [10]: < 0.2 h
- Activity [2]: Non-Toxic
- IC50 [3]: 10200 nM
- viability at 48 h, up to 150 µM [4]: > 80%
- viability at 48 h, up to 150 µM [5]: > 80%
- viability at 48 h, up to 150 µM [6]: > 80%

Structure (SMILES): O=C(NCCNC(=O)c1ccc([N+](=O)[O-])cc1)c1ccc([N+](=O)[O-])cc1
- Retention_time [1]: 18.65 min
- half-life [10]: < 1.2 h
- Activity [2]: Non-Toxic
- IC50 [3]: 31.1 nM
- viability at 48 h, up to 150 µM [4]: 51 to 80%
- viability at 48 h, up to 150 µM [5]: > 80%
- viability at 48 h, up to 150 µM [6]: > 80%
- Retention_time [7]: 17.86 min
- half-life at 100 µM [8]: < 2.54 h
- solubility [9]: Soluble

Structure (SMILES): CCCCN(CCCC)c1c([N+](=O)[O-])cc(C(=O)Nc2ccc(Cl)cc2)cc1[N+](=O)[O-]
- IC50 [11]: 11600 nM
- viability at 48 h, up to 150 µM [4]: < 50%
- viability at 48 h, up to 150 µM [5]: < 50%
- viability at 48 h, up to 150 µM [6]: < 50%
- Retention_time [12]: 20.12 min
- Retention_time [13]: 34.2 min
- half-life [14]: < 2.4 h

Structure (SMILES): O=C(NCCCCNC(=O)c1ccc([N+](=O)[O-])cc1)c1ccc([N+](=O)[O-])cc1
- Retention_time [1]: 19.02 min
- Activity [2]: Non-Toxic
- IC50 [3]: 36.8 nM
- viability at 48 h, up to 150 µM [4]: > 80%
- viability at 48 h, up to 150 µM [5]: > 80%
- viability at 48 h, up to 150 µM [6]: > 80%
- solubility [9]: Soluble

Structure (SMILES): O=C(NC1CCCCC1NC(=O)c1ccc([N+](=O)[O-])cc1)c1ccc([N+](=O)[O-])cc1 (centres undefined)
- Retention_time [1]: 20.91 min
- half-life [10]: < 0.52 h
- Activity [2]: Non-Toxic
- IC50 [3]: 15.5 nM
- viability at 48 h, up to 150 µM [4]: > 80%
- viability at 48 h, up to 150 µM [5]: > 80%
- viability at 48 h, up to 150 µM [6]: > 80%
- Retention_time [7]: 20.85 min
- half-life at 100 µM [8]: < 1.8 h
- solubility [9]: Soluble

Structure (SMILES): O=C(Nc1cccc(NC(=O)c2ccc([N+](=O)[O-])cc2)c1)c1ccc([N+](=O)[O-])cc1
- Retention_time [1]: 21.88 min
- Activity [2]: Non-Toxic
- IC50 [3]: 33.4 nM
- viability at 48 h, up to 150 µM [4]: > 80%
- viability at 48 h, up to 150 µM [5]: > 80%
- viability at 48 h, up to 150 µM [6]: > 80%
- Retention_time [7]: 21.98 min
- solubility [9]: Soluble

Structure (SMILES): CN(C)c1c([N+](=O)[O-])cc(C(=O)Nc2ccc(Cl)cc2)cc1[N+](=O)[O-]
- IC50 [11]: 120000 nM
- viability at 48 h, up to 150 µM [4]: < 50%
- viability at 48 h, up to 150 µM [5]: 51 to 80%
- viability at 48 h, up to 150 µM [6]: < 50%
- Retention_time [12]: 19.22 min
- Retention_time [13]: 25.86 min
- half-life [14]: < 3.15 h

Structure (SMILES): O=C(NC1CCCC(NC(=O)c2ccc([N+](=O)[O-])cc2)C1)c1ccc([N+](=O)[O-])cc1 (centres undefined)
- Retention time [1]: 19.4 to 20.6 min
- half-life [10]: < 2 h
- Activity [2]: Non-Toxic
- IC50 [3]: 30.5 nM
- viability at 48 h, up to 150 µM [4]: > 80%
- viability at 48 h, up to 150 µM [5]: > 80%
- viability at 48 h, up to 150 µM [6]: 51 to 80%
- Retention time [7]: 19.4 to 20.1 min
- half-life at 100 µM [8]: < 0.26 h
- solubility [9]: Soluble

Structure (SMILES): O=C(c1ccc([N+](=O)[O-])cc1)N1CCN(C(=O)c2ccc([N+](=O)[O-])cc2)CC1
- Retention_time [1]: 17.28 min
- Activity [2]: Non-Toxic
- IC50 [3]: 18 nM
- viability at 48 h, up to 150 µM [4]: > 80%
- viability at 48 h, up to 150 µM [5]: > 80%
- viability at 48 h, up to 150 µM [6]: 51 to 80%
- Retention_time [7]: 17.6 min
- half-life at 100 µM [8]: < 1.42 h
- solubility [9]: Soluble

Structure (SMILES): CCCCN(CCCC)c1c([N+](=O)[O-])cc(C(=O)Nc2ccc([N+](=O)[O-])cc2)cc1[N+](=O)[O-]
- IC50 [11]: 30900 nM
- viability at 48 h, up to 150 µM [4]: < 50%
- viability at 48 h, up to 150 µM [5]: < 50%
- viability at 48 h, up to 150 µM [6]: < 50%
- Retention_time [12]: 26.5 min
- Retention_time [13]: 31.96 min
- half-life [14]: < 1.56 h

Structure (SMILES): CCN(C(C)=O)c1cc([N+](=O)[O-])ccc1Br
- Retention_time [1]: 15.18 min
- half-life [10]: < 0.1 h
- Activity [2]: Non-Toxic
- IC50 [3]: 12600 nM
- viability at 48 h, up to 150 µM [4]: > 80%
- viability at 48 h, up to 150 µM [5]: > 80%
- viability at 48 h, up to 150 µM [6]: > 80%
